Reference: publication PMC7024737 (British Journal of Pharmacology, 2020)
“And” between values parts separate entries of the source, which are not always exact repeats. Equal values may be shown once. Read-outs that look alike come from different tables or passages of the source. Each block holds one compound with its values, some of them ahead of it.

How the values were obtained:
SD rats = test: Transection tail bleeding time; format: in vivo, rat
Outline: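 Male SD rats were dosed orally with test compound, either once or twice daily for 2 weeks; clopidogrel 8 mg·kg−1 was given on the same regimens. One hour after dosing, under urethane (1.25 g·kg−1 i.p.), tails were transected 3 mm from the tip and blotted every 30 s until bleeding stopped, with a 30 min cut‑off. n = 6 (single) or 5 (multiple) per group.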

[1] = Pharmacokinetic experiments in rats; format: in vivo; conditions: Sprague-Dawley, rat, plasma; for Tmax: SD rats, p.o. 25 mg·kg^−1
washed platelets [2] = test: P-selectin expression under high shear stress; format: cell-based, human
Outline: (§1)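 Human washed platelets (acid–citrate–dextrose with 1 μM PGE1, washed in Tyrode's pH 7.4, 3 × 10^8/ml, 2 mM CaCl2) were incubated with a range of test compound concentrations, then sheared at 10,800 s−1 for 10 min in a cone-plate viscometer. Cells were labelled with anti-CD42b-PE plus anti-CD62P-FITC, PAC-1-FITC or Alexa Fluor 488-fibrinogen for 20 min in the dark and read by flow cytometry (10,000 events). Values are relative to vehicle and normalised to unsheared samples, mean ± SEM. n = 6 for P-selectin and PAC-1, n = 5 for fibrinogen.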

rat platelets (PRP) [3] = test: SIPA in rat PRP in vitro; format: cell-based; conditions: n = 8
washed platelets [4] = test: Fibrinogen binding under high shear stress; format: cell-based, human
Outline: as §1

washed platelets [5] = test: Intracellular calcium level under high shear stress; format: cell-based, human; conditions: washed platelets, 10,800 s^−1, concentration-dependent
human platelets (PRP) [6] = test: Shear stress-induced platelet aggregation; format: cell-based
GP IIb/IIIa = GP IIb/IIIa activation under high shear stress; format: cell-based, human
Outline: as §1

rat platelets (PRP) [7] = test: Ex vivo determination of SIPA inhibition after oral dosing; format: in vivo; conditions: rats, 5, 10 and 25 mg·kg^−1 p.o., 1 hr
Outline: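 Male SD rats (280–320 g) were gavaged with test compound in 5% DMSO/10% Tween 80 in water at 5 ml·kg−1. After 1 hr, aortic blood was drawn under urethane (1.25 g·kg−1 i.p.) into 3.8% citrate (1:9), and PRP was prepared. PRP was sheared at 10,800 s−1 in a cone‑plate viscometer, fixed with glutaraldehyde, and aggregation was scored by microscopic single‑cell count. n = 6 rats per group.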

[8] = test system: platelets in human whole blood; test: Thrombus formation under flow conditions, collagen-coated flow chamber; format: cell-based; conditions: shear rate 1,500 s^−1, concentration-dependent, n = 5
Outline: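 Flow chambers were coated with 100 μg·ml−1 equine type I collagen for 60 min at room temperature, washed with PBS and blocked with 1% BSA for 60 min. Whole blood loaded with 5 μM calcein‑green AM was incubated with test compound for 30 min. It was perfused at 1,500 s−1 for 5 min, imaged by confocal microscopy, and reported as % coverage area, n = 5.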

washed human platelets = test: SIPA in washed human platelets; format: cell-based; conditions: 30 min incubation, n = 6
Outline: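 Human washed platelets (3 × 10^8/ml in Tyrode's pH 7.4, 2 mM CaCl2) were preincubated with test compound for 30 min, and 10 μg·ml−1 vWF was added. They were then sheared in a cone-plate viscometer at 10,800 s−1 for 10 min at 37°C and fixed with 0.5% glutaraldehyde. Aggregation was scored from single-cell counts by light microscopy and […]. n = 6, mean ± SEM.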

human platelets (PRP) [9] = test: Agonist-induced platelet aggregation in human PRP; format: cell-based; conditions: for IC50: Homo sapiens, Platelet
Outline: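 Human blood was anticoagulated with 3.2% citrate (1:9) and spun at 150 g for 15 min to give PRP, adjusted to 3 × 10^8 platelets/ml with PPP. PRP was incubated with test compound for 30 min at 37°C, then stimulated for 6 min with thrombin (0.6–0.8 U·ml−1), collagen (2–4 μg·ml−1), ADP (5–10 μM) or ristocetin (1.0–1.25 mg·ml−1). Aggregation was read by light transmission, with PPP as 100%.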

human purified vWF = test: Platelet adhesion to vWF-coated flow chamber under high shear stress; format: cell-based; conditions: flow chamber coated with 50 μg·ml^−1 vWF
platelets [10] = test: Platelet cytotoxicity, LDH leakage; format: cell-based, human; conditions: concentrations up to 1,000 μM
Outline: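 Platelets were incubated with test compound and centrifuged. Supernatant was added to Tris‑EDTA NADH buffer (56 mM Tris, 5.6 mM EDTA, 0.17 mM β‑NADH, pH 7.4) and preincubated for 10 min at 37°C, then 14‑mM pyruvate solution was added. LDH was read as the fall in A339, expressed as % of total activity in a 0.3% Triton X‑100 lysate. Samples were run in duplicate, with five repeats.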

vWF–GP Ib interaction = vWF–GP Ib interaction (Homo sapiens, UniProt P04275); test: vWF binding to platelets under high shear stress; format: cell-based
Chain of vWF–GP Ib interaction (P04275 764-2813 limits assumed): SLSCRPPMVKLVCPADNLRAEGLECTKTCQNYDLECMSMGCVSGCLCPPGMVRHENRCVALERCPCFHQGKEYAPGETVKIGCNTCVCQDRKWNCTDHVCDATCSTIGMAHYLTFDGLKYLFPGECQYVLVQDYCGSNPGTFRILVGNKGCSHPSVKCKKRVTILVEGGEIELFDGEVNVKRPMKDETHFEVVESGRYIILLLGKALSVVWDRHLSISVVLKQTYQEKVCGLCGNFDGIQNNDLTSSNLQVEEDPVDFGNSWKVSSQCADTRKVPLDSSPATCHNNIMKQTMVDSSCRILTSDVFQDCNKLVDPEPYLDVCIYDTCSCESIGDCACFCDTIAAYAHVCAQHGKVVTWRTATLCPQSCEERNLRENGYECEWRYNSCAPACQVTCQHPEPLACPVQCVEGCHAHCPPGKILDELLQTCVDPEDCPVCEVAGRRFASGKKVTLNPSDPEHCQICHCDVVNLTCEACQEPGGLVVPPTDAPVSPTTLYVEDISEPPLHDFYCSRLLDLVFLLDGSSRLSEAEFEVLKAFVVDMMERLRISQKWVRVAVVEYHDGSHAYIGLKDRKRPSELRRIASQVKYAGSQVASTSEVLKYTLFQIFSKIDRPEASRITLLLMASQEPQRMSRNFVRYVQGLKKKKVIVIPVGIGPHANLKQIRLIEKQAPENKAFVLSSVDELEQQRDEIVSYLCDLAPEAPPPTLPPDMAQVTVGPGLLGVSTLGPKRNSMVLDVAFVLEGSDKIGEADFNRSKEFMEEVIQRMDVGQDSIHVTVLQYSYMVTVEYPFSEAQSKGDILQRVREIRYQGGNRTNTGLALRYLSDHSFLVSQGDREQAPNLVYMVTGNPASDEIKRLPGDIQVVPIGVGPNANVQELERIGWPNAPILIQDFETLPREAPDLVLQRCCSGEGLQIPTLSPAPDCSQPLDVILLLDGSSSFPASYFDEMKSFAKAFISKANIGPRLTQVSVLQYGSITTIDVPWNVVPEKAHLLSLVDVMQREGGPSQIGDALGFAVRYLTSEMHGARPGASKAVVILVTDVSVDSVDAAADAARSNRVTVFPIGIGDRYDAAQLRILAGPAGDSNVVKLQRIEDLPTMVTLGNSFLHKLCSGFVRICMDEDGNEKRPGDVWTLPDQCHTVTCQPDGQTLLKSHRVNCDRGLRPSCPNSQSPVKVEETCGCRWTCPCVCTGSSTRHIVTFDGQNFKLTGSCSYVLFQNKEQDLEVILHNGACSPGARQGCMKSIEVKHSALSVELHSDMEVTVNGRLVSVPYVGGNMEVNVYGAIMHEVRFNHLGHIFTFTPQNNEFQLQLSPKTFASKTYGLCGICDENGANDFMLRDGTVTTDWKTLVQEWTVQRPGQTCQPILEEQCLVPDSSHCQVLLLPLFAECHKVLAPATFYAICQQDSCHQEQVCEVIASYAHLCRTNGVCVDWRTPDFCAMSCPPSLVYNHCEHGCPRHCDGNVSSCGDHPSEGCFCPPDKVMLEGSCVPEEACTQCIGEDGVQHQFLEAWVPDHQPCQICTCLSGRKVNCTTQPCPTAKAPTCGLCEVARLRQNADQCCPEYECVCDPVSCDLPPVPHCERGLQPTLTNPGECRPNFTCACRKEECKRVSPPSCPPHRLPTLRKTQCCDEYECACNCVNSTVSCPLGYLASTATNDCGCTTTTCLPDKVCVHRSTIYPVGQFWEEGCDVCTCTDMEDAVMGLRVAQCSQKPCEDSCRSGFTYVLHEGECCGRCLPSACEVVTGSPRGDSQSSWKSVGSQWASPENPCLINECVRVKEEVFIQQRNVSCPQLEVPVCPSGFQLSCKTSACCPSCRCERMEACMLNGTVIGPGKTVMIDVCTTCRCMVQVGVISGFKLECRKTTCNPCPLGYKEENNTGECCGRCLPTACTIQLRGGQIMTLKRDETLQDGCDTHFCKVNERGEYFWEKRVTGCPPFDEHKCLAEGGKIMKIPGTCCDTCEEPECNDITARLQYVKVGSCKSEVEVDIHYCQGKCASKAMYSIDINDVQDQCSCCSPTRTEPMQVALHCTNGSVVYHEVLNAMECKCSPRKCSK
Outline: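 Platelets were treated with test compound, exposed to shear stress, and diluted in Tyrode's buffer. They were stained with anti‑vWF‑FITC and anti‑CD42b‑PE for 20 min in the dark, and 10,000 events were analysed by flow cytometry. For GP IIb/IIIa blockade, platelets were preincubated with 2 mM Arg‑Gly‑Asp. Values are expressed relative to vehicle and normalised to unsheared samples, n = 5.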

platelets [11] = test: 5-HT release under high shear stress; format: cell-based, human
Outline: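 Platelets were treated with a range of test compound concentrations for 30 min and exposed to high shear stress. Supernatants were collected by centrifugation at 12,000 g for 5 min at 4°C, and 5‑HT was measured by ELISA. Samples were run in duplicate, n = 5 per group. Values are expressed relative to matched vehicle and normalised to unsheared samples.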

[12] = test system: carotid artery thrombosis in SD rats; test: FeCl3-induced arterial thrombosis model; format: in vivo, rat
[13] = Ex vivo prothrombin time and activated partial thromboplastin time; conditions: rats, therapeutic dose range p.o., 1 hr

Tail bleeding time (bleeding risk) (SD rats; 8 mg·kg^−1): clearly increased
Compound: COC(=O)[C@H](c1ccccc1Cl)N1CCc2sccc2C1 [clopidogrel, reference compound]

AUC(0-inf) ([1]; iv, 10 mg/kg): 3250 ng·h/mL | Vd ([1]; iv, 10 mg/kg): 5.3 ± 1.1 L/kg | clearance ([1]; iv, 10 mg/kg): 51.7 mL/min/kg | half-life ([1]; iv, 10 mg/kg): 2.4 ± 0.5 h | bioavailability ([1]; oral, 25 mg·kg^−1): 55.3 ± 16.7% | AUC(0-inf) ([1]; po, 25 mg/kg): 4490 ng·h/mL | Cmax ([1]; po, 25 mg/kg): 2370 ng/mL | half-life ([1]; po, 25 mg/kg): 3.6 ± 1.4 h | Tmax ([1]; po, 25 mg/kg, tmax (hr)): 7.2 ± 6 min | Tmax ([1]; po, 25 mg/kg, tmax): ~7 min | concentration at 3 min ([1]; po, 25 mg·kg^−1): 2290 ng/mL | concentration at 15 min ([1]; po, 25 mg·kg^−1): 1750 ng/mL and 6 µM | concentration at 30 min ([1]; po, 25 mg·kg^−1): 1060 ng/mL and 3.7 µM | concentration at 1 hr ([1]; po, 25 mg·kg^−1): 2.2 µM and 586 ng/mL | concentration at 4 hr ([1]; po, 25 mg·kg^−1): 1.3 µM and 366 ng/mL | concentration at 8 hr ([1]; po, 25 mg·kg^−1): 700 nM and 198 ng/mL | Tail bleeding time, single dose (SD rats; single oral dose up to 100 mg·kg^−1): did not prolong bleeding time | IC50 (human platelets (PRP) [9]; read-out: IC50 (μM), platelet activator ADP): > 250 µM | IC50 (human platelets (PRP) [9]; read-out: IC50 (μM), platelet activator collagen): > 250 µM | IC50 (human platelets (PRP) [9]; read-out: IC50 (μM), platelet activator thrombin): > 250 µM | Binding of vWF to platelets under high shear with GP IIb/IIIa blocked (vWF–GP Ib interaction; GP IIb/IIIa blocked by Arg-Gly-Asp 2 mM): maintained | Binding of vWF to platelets under high shear (vWF–GP Ib interaction; GP IIb/IIIa free, concentration-dependent): markedly blocked | Blood clotting time (prothrombin time and activated partial thromboplastin time) [13]: did not prolong blood clotting time
Compound: CCc1occc(=O)c1OC(=O)c1ccc(O)c(OC)c1 [SP‐8008, benzoic acid, 4‐hydroxy‐3‐methoxy‐, 2‐ethyl‐4‐oxo‐4H‐pyran‐3‐yl ester]
Effect on shear stress-induced P-selectin expression (α-granule secretion) (washed platelets [2]): significant reduction | Effect on SIPA in rat platelets in vitro (rat platelets (PRP) [3]): significantly inhibited | Effect on shear stress-induced fibrinogen binding (washed platelets [4]): significantly blocked | Effect on shear stress-induced intracellular calcium elevation (washed platelets [5]): decreased the elevation of intracellular calcium | inhibition at 25 µM (human platelets (PRP) [6]; Homo sapiens, Platelet, read-out: In vitro SIPA inhibition (%)): 84 ± 16% | Effect on SIPA in human PRP (human platelets (PRP) [6]; concentration-dependent, 30 min incubation, n = 8): significantly inhibited | Selectivity for SIPA over thrombin, collagen, ADP (human platelets (PRP) [6]; ratio of IC50 values): over 150 fold | Effect on shear stress-induced GP IIb/IIIa activation (GP IIb/IIIa): significantly blocked | Ex vivo effect on SIPA after oral administration (rat platelets (PRP) [7]): dose‐dependent inhibitory effects | Size and number of platelet aggregates in collagen-coated flow chamber [8]: significantly reduced | Effect on SIPA in washed human platelets (washed human platelets): suppressed | Ristocetin-induced platelet aggregation (human platelets (PRP) [9]; human PRP, ristocetin): attenuated | Adhesion of platelets to vWF-coated surfaces (human purified vWF): significantly inhibited | LDH leakage from platelets (platelets [10]): did not increase LDH leakage | Effect on shear stress-induced 5-HT release (dense granule secretion) (platelets [11]): significant reduction | Potency against arterial thrombosis after intravenous administration ([12]; intravenous administration, data not shown): strong inhibitory potency | Inhibition of arterial thrombosis compared with clopidogrel (8 mg·kg^−1) ([12]; rats, 25 mg·kg^−1 p.o., single treatment): close to that provided by clopidogrel | Time to occlusion, single treatment ([12]; rats, 10 or 25 mg·kg^−1 p.o., FeCl3): significantly prolong | Antithrombotic effects, multiple treatments ([12]; rats, oral twice daily for 5 days (2 weeks elsewhere in the source)): further confirmed
